Reference: ChEMBL document CHEMBL2151038, “Synthesis, characterization and biological evaluation of some novel 2,4-thiazolidinediones as potential cytotoxic, antimicrobial and antihyperglycemic agents” (Bioorg Med Chem Lett, 2012)
In brackets after ≈: the same amount, converted by molar mass.

How the values were obtained:
Aspergillus niger = assay: Antifungal activity against Aspergillus niger NCIM 548 after 48 hrs by NCCLS agar well diffusion method; format: functional; conditions: NCIM 548, 48 h
Procedure, shortened: (§1)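 Spore suspensions in sterile distilled water adjusted to 10⁶ CFU/mL, 0.1 mL spread on potato-dextrose agar. 6 mm wells received 0.1 mL compound in 1% DMSO (final 16–512 µg/mL). Controls: 1% DMSO and ketoconazole (16 µg/mL). Triplicate plates, 48 h at 28 ± 0.2 °C. MIC = lowest concentration completely inhibiting growth.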

Micrococcus luteus = assay: Antibacterial activity against Micrococcus luteus NCIM 2155 after 24 hrs by NCCLS agar well diffusion method; format: functional; conditions: NCIM 2155, 24 h
Procedure, shortened: (§2)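 Nutrient agar seeded with 0.1 mL bacterial suspension (10⁵ CFU/mL in 0.85% saline). 6 mm wells filled with 0.1 mL compound. Plates in triplicate, 37 ± 0.5 °C for 24 h. MIC = lowest concentration giving complete growth inhibition.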

Bacillus pumilus = assay: Antibacterial activity against Bacillus pumilus NCIM 2327 after 24 hrs by NCCLS agar well diffusion method; format: functional; conditions: NCIM 2327, 24 h; procedure, shortened: as §2
Rattus norvegicus [1] = assay: Antihyperglycemic activity in streptozotocin-induced type 2 diabetic Wistar albino rat assessed as reduction in plasma glucose level at 30 mg/kg, po by glucometer; format: functional
Procedure, shortened: (§3)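 Wistar albino rats of either sex, 150–200 g, fasted 16 h. Diabetes induced by nicotinamide 150 mg/kg, then STZ 65 mg/kg in citrate buffer pH 4.5. Glucose confirmed after 48 h. Groups of six. Oral dosing as 0.25% sodium CMC suspension at 10, 30 or 50 mg/kg. Rosiglitazone was the reference. Retro-orbital plasma glucose measured by glucometer before dosing and at 1, 2, 4, 6, 8, 12 and 24 h. Results as mean ± SEM, compared by ANOVA, t-test and Dunnett's test.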

Proteus vulgaris = assay: Antibacterial activity against Proteus vulgaris NCIM 2813 after 24 hrs by NCCLS agar well diffusion method; format: functional; conditions: NCIM 2813, 24 h; procedure, shortened: as §2
[2] = Toxicity in mouse assessed as changes in vital functions; format: organism-based; conditions: in vivo
Staphylococcus aureus = assay: Antibacterial activity against Staphylococcus aureus NCIM 2079 after 24 hrs by NCCLS agar well diffusion method; format: functional; conditions: NCIM 2079, 24 h; procedure, shortened: as §2
Klebsiella pneumoniae = assay: Antibacterial activity against Klebsiella pneumoniae NCIM 5082 after 24 hrs by NCCLS agar well diffusion method; format: functional; conditions: NCIM 5082, 24 h; procedure, shortened: as §2
Penicillium chrysogenum = assay: Antifungal activity against Penicillium chrysogenum NCIM 738 after 48 hrs by NCCLS agar well diffusion method; format: functional; conditions: NCIM 738, 48 h; procedure, shortened: as §1
Artemia salina = assay: Cytotoxicity in brine shrimps larvae assessed as mortality after 24 hrs; format: functional; conditions: read-out: ED50 (the source's name)
Procedure, shortened: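 Artemia salina nauplii hatched 38 h under constant aeration in sterile brine (sea salt 38 g/L, pH 8.5 with 1 N NaOH). Ten nauplii per vial were exposed to a range of compound concentrations at 37 °C for 24 h under incandescent light, alongside vehicle-treated controls. Survivors were counted, % lethality was taken from mean survivors versus control, and ED50 came from probit analysis.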

Bacillus subtilis = assay: Antibacterial activity against Bacillus subtilis NCIM 2063 after 24 hrs by NCCLS agar well diffusion method; format: functional; conditions: NCIM 2063, 24 h; procedure, shortened: as §2
Aspergillus oryzae = assay: Antifungal activity against Aspergillus oryzae NCIM 643 after 48 hrs by NCCLS agar well diffusion method; format: functional; conditions: NCIM 643, 48 h; procedure, shortened: as §1
Rattus norvegicus [3] = assay: Antihyperglycemic activity in streptozotocin-induced type 2 diabetic Wistar albino rat assessed as reduction in plasma glucose level at 10 mg/kg, po by glucometer; format: functional; procedure, shortened: as §3
Pseudomonas aeruginosa = assay: Antibacterial activity against Pseudomonas aeruginosa NCIM 2036 after 24 hrs by NCCLS agar well diffusion method; format: functional; conditions: NCIM 2036, 24 h; procedure, shortened: as §2
Rattus norvegicus [4] = assay: Antihyperglycemic activity in po dosed streptozotocin-induced type 2 diabetic Wistar albino rat assessed as reduction in plasma glucose level by glucometer; format: functional, organism-based; procedure, shortened: as §3
Rattus norvegicus [5] = assay: Antihyperglycemic activity in streptozotocin-induced type 2 diabetic Wistar albino rat assessed as reduction in plasma glucose level at 50 mg/kg, po by glucometer; format: functional; procedure, shortened: as §3
Candida albicans = assay: Antifungal activity against Candida albicans NCIM 3102 after 48 hrs by NCCLS agar well diffusion method; format: functional; conditions: NCIM 3102, 48 h; procedure, shortened: as §1
Escherichia coli = assay: Antibacterial activity against Escherichia coli NCIM 2065 after 24 hrs by NCCLS agar well diffusion method; format: functional; conditions: NCIM 2065, 24 h; procedure, shortened: as §2

SMILES	MIC (Aspergillus niger) [µg/mL]	MIC (Micrococcus luteus) [µg/mL]	MIC (Bacillus pumilus) [µg/mL]	Activity (Rattus norvegicus [1]) [mg/dL]	MIC (Proteus vulgaris) [µg/mL]	MTD [2] [mg/kg]	MIC (Staphylococcus aureus) [µg/mL]	MIC (Klebsiella pneumoniae) [µg/mL]	MIC (Penicillium chrysogenum) [µg/mL]	EC50 (Artemia salina) [µg/mL]	MIC (Bacillus subtilis) [µg/mL]	MIC (Aspergillus oryzae) [µg/mL]	Activity (Rattus norvegicus [3]) [mg/dL]	MIC (Pseudomonas aeruginosa) [µg/mL]	Activity (Rattus norvegicus [4])	Activity (Rattus norvegicus [5]) [mg/dL]	MIC (Candida albicans) [µg/mL]	MIC (Escherichia coli) [µg/mL]
O=C1NC(=O)/C(=C/c2ccc(/C=C/C(=O)c3ccc(F)cc3)cc2)S1	32 (≈ 90.6 µM)	32 (≈ 90.6 µM)	16 (≈ 45.3 µM)	25.67	32 (≈ 90.6 µM)	2000	32 (≈ 90.6 µM)	16 (≈ 45.3 µM)	16 (≈ 45.3 µM)	4.32 (≈ 12.2 µM)	16 (≈ 45.3 µM)	32 (≈ 90.6 µM)	22.74	16 (≈ 45.3 µM)	Dose-dependent effect	33.12	32 (≈ 90.6 µM)	16 (≈ 45.3 µM)
O=C1NC(=O)/C(=C/c2ccc(/C=C/C(=O)c3cccc(F)c3)cc2)S1	64 (≈ 181 µM)	64 (≈ 181 µM)	32 (≈ 90.6 µM)	16.87	64 (≈ 181 µM)	2000	32 (≈ 90.6 µM)	32 (≈ 90.6 µM)	64 (≈ 181 µM)	9.28 (≈ 26.3 µM)	32 (≈ 90.6 µM)	64 (≈ 181 µM)	12.08	32 (≈ 90.6 µM)	Dose-dependent effect	20.66	64 (≈ 181 µM)	32 (≈ 90.6 µM)
O=C1NC(=O)/C(=C/c2ccc(/C=C/C(=O)c3ccc(O)cc3O)cc2)S1	256 (≈ 697 µM)	512 (≈ 1390 µM)	256 (≈ 697 µM)	33.72	256 (≈ 697 µM)	2000	256 (≈ 697 µM)	256 (≈ 697 µM)	256 (≈ 697 µM)	49.2 (≈ 134 µM)	256 (≈ 697 µM)	256 (≈ 697 µM)	26.86	256 (≈ 697 µM)	Dose-dependent effect	41.67	256 (≈ 697 µM)	256 (≈ 697 µM)
O=C1NC(=O)/C(=C/c2ccc(/C=C/C(=O)c3ccc(O)cc3)cc2)S1	256 (≈ 729 µM)	256 (≈ 729 µM)	128 (≈ 364 µM)	30.21	512 (≈ 1460 µM)	2000	128 (≈ 364 µM)	128 (≈ 364 µM)	512 (≈ 1460 µM)	36.2 (≈ 103 µM)	256 (≈ 729 µM)	256 (≈ 729 µM)	21.83	512 (≈ 1460 µM)	Dose-dependent effect	37.12	512 (≈ 1460 µM)	128 (≈ 364 µM)
Cc1cccc(C(=O)/C=C/c2ccc(/C=C3\SC(=O)NC3=O)cc2)c1O	128 (≈ 350 µM)	512 (≈ 1400 µM)	128 (≈ 350 µM)	43.14	32 (≈ 87.6 µM)	2000	128 (≈ 350 µM)	64 (≈ 175 µM)	256 (≈ 701 µM)	33.1 (≈ 90.6 µM)	64 (≈ 175 µM)	128 (≈ 350 µM)	36.76	64 (≈ 175 µM)	Dose-dependent effect	49.99	64 (≈ 175 µM)	64 (≈ 175 µM)
O=C1NC(=O)/C(=C/c2ccc(/C=C/C(=O)c3ccc4ccccc4c3)cc2)S1	512 (≈ 1330 µM)	512 (≈ 1330 µM)	512 (≈ 1330 µM)	31.84	512 (≈ 1330 µM)	2000	512 (≈ 1330 µM)	512 (≈ 1330 µM)	512 (≈ 1330 µM)	48.1 (≈ 125 µM)	512 (≈ 1330 µM)	512 (≈ 1330 µM)	23.75	512 (≈ 1330 µM)	Dose-dependent effect	36.93	512 (≈ 1330 µM)	512 (≈ 1330 µM)
